PHOSPHO1 inh – blocks human PHOSPHO1 phosphatase activity; 290,000 tested, 1.1% active; recombinant PHOSPHO1, absorbance phosphatase assay; AID 1565; inhibition, % at 13.3 µM; Q8TCT1; in the data active means inhibition above about 60%
Target sequence (Q8TCT1 whole entry, looked up): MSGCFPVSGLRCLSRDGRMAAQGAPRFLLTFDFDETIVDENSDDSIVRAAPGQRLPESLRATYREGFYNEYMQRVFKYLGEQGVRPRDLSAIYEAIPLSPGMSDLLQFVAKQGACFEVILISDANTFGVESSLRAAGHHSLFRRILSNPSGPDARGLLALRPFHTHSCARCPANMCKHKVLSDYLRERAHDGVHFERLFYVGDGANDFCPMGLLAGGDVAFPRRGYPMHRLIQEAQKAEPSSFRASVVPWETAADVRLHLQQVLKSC
ALR H2O2 inh – human ALR oxidase inhibition via reduced H2O2; P55789; purified ALR, DTT oxidation, H2O2 HRP-luminol luminescence; inhibition, % (test concentration not listed); 290,000 tested, 3.8% active; AID 485317;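 active means mean replicate inhibition above about 79%, with every replicate also reaching it, limit read from the data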
Target sequence (P55789 whole entry, looked up): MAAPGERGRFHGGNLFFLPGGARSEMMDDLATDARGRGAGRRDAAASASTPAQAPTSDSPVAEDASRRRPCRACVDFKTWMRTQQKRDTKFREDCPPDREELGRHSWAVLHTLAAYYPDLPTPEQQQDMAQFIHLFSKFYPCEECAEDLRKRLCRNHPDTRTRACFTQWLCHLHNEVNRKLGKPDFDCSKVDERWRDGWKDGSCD
HCV core dimer – HCV core protein dimerization inhibition; TR-FRET GST/Flag-core106 dimerization, 1536-well; inhibition, % at 5 µM; 300,000 tested, 0.33% active; AID 1899;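 active means inhibition above the mean of all tested compounds plus 3 SD, set per screening campaign, cut at about 45% in these data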
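Assay system: GST-tagged and Flag-tagged HCV core protein residues 1-106 / Times: compound-protein-antibody incubation 4 h at 22.5 °C / Signal: time-resolved FRET, ex 340 nm, em 617 and 671 nm / Evaluation: % inhibition based on acceptor/donor emission ratio / Benchmarks: wells lacking GST-core106 and wells with excess unlabelled core106 / Repeats: singlicate, one well per compound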
HSF1 activator – increases HSF-1 driven luciferase reporter signal; activation, % at 9 µM; AID 504408; 300,000 tested, 1.7% active; NIH3T3-HGL HSF-1 luciferase reporter, MG132, 8 h; 100% = twice DMSO control signal;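 active means mean replicate activation of at least 50% with a set share of replicates each reaching 50%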;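 further: 0% = median of the neutral control wells and 100% = twice that signal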
AI-2 QS modul – Vibrio harveyi AI-2 quorum sensing modulation; Vibrio harveyi JMH597 AI-2 luminescence/OD600 ratio, 9 h; hits give low values; strain lacks LuxN and CqsS sensors; 0 = neutral-control median; activity change, % at 7.5 µM; 300,000 tested, 0.4% active; AID 2094; in the data active means activity change below about -75%, passing the limit was not always enough;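 further: luminescence divided by OD600 gain over 9 h not by final OD600 alone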
HSF1 inh – HSF1 inhibition; NIH3T3-HGL HSE-luciferase, MG132-induced, luminescence 8 h; hits give low values; activity change, negative = inhibition, % at 7.5 µM (by protocol); 300,000 tested, 0.77% active; AID 2098;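 active means more than half of replicate wells show activity change below -50%, luminescence cut by over half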;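 further: luciferase reports HSF-1 transcriptional activity via heat shock element; 0% = median of DMSO wells and -100% = zero luminescence signal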
* hit, by the source's call; u = inconclusive; x = no result shown. In the library only some 6.8% were active in any assay of this set; here they are far more common.

SMILES	PHOSPHO1 inh	ALR H2O2 inh	HCV core dimer	HSF1 activator	AI-2 QS modul	HSF1 inh
NC(=S)NNC(=O)Nc1ccc(Cl)c(Cl)c1	-6	94*	-9	-1	25	-15
O=[N+]([O-])c1nn(-c2ccc3c(c2)OCCO3)n(O)c1=NCc1ccc(F)cc1	-9	-49	2	54*	63	23
CC(C)CCNC(=O)[C@H](CC(C)C)NC(=O)[C@H]1O[C@@H]1C(=O)O	-9	u	6	0	8	-1
Cc1ccc2c(COC(=O)c3ccccc3Cl)cc(=O)oc2c1	2	-11	2	101*	7	55
CC(=O)Nc1cccc(CNCc2cccc(NC(C)=O)c2)c1	-10	-6	0	0	-2	-4
Cc1c(NC(=O)CSc2nnc3c4ccccc4n(CCc4ccccc4)c3n2)c(=O)n(-c2ccccc2)n1C	64*	-51	23	88*	0	66
CCN(CC)CCC(c1ccc(N(C)C)cc1)c1c(O)cc(OC)cc1OC (stereo unspecified)	26	99*	-27	-5	27	4
Cc1cccc(NC(=O)Nc2ccncc2)c1	52	84*	-9	8	5	-2
Cc1cc(C)cc(C(=O)N2CCN(c3ccccn3)CC2)c1	16	6	-1	-6	17	-3
COc1ccc(CNC(=O)CN2C(=O)COc3ccc(S(=O)(=O)NC4CCCC4)cc32)cc1	43	3	-4	19	32	3
COc1ccccc1C(C[N+](=O)[O-])c1c[nH]c2ccccc12 (stereo unspecified)	8	x	2	-6	-21	-11
Nc1c(N)c2ccccc2oc1=O	2	6	-2	0	6	9
CCOC(=O)c1c(-c2ccco2)csc1N	80*	-6	0	-23	12	2
CCOc1ccc(S(=O)(=O)NN=C2CCN(C(C)=O)CC2)cc1	-4	5	6	26	17	-5
Fc1ccccc1N1CCN(c2nnnn2-c2ccccc2)CC1	28	-3	-1	11	-4	-2
CCOC(=O)CC1(NC(=O)C2CCC(=O)N(Cc3ccccc3OC)C2)CCCCC1 (stereo unspecified)	66*	-2	x	23	-3	5
Cc1ccc(NCCC(=O)c2cccs2)cc1	-8	99*	0	13	-39	17
CNc1oc(/C=C/c2cccc(OC)c2)nc1C#N	19	12	-3	48	9	27
COc1ccc(N2CCN(CC(O)COc3ccc4c(c3)CCC4)CC2)cc1 (stereo unspecified)	9	97*	0	-16	-36	0
CC1Cc2nc(SCC(=O)Nc3ccc(F)cc3)n(C)c(=O)c2S1 (stereo unspecified)	-19	98*	10	2	15	9
Cc1ccc(NC(=O)c2ccccc2SCC(=O)N2CCCC2)cc1S(=O)(=O)N(C)C	48	2	4	-5	21	-5
CC(NS(=O)(=O)c1ccc(OCC(=O)Nc2cccc([N+](=O)[O-])c2)cc1)c1ccccc1 (stereo unspecified)	7	x	-3	x	x	x
COc1cccc(-c2nc(CS(=O)CC(=O)NCc3ccccc3)c(C)o2)c1 (stereo unspecified)	36	100*	2	1	7	-5
C/C(=N\NC(=O)c1c(C)nc2ccccn12)c1ccc(N2CCOCC2)cc1	44	87*	-6	8	10	-1
COc1ccccc1/C=N/Nc1cc(C)nc2ccc(C)cc12	14	99*	-9	-16	x	-16
SMILES	PHOSPHO1 inh	ALR H2O2 inh	HCV core dimer	HSF1 activator	AI-2 QS modul	HSF1 inh
COc1cc(/C=N/Nc2ccc(C(=O)O)cc2)cc(OC)c1OC	24	47	-9	-24	17	-26
Cc1cc2cc3c(cc2nc1SCC(=O)Nc1nc(C)c(C)s1)OCO3	57	97*	1	7	16	-2
Cc1nnsc1C(=O)NNc1c(Cl)cccc1Cl	6	98*	-1	-4	4	0
CCn1ccnc1CN(C)Cc1nc(-c2ccccc2)no1	60*	-2	-6	37	-2	-2
CC1CC/C(=C\c2ccc3c(c2)OCO3)C(=O)/C1=C/c1ccc2c(c1)OCO2 (stereo unspecified)	24	36	9	87*	0	40
COc1cc(/C=C/C(=O)OCC(=O)NCCC2=CCCCC2)cc(OC)c1OC	x	-4	x	x	x	x
Cc1ccc(C(=O)N2CCN(c3ccccc3O)CC2)cc1S(=O)(=O)N1CCCCC1	x	98*	3	13	15	11
Cc1c(Cl)ccc(S(=O)(=O)N2CCN=C2c2ccccc2)c1Cl	-24	0	5	-4	0	-12
Cc1ccc(C)n1-c1ccccc1N1CCCCC1	63*	16	2	7	47	4
COC(=O)CCC(=O)NNC(=O)c1cccc(Br)c1	-4	-5	-4	-73	3	-67*
CCn1c(=O)n(Cc2ccco2)c(=N)c2c3c(sc21)COC(C)(C)C3	63*	-1	-2	-6	1	-8
CCc1cc(C=NC2CCCCC2)c(O)s1	14	27	0	-63	6	-56*
COc1c(O)c(=O)n2c3ccccc3c3ccnc1c32	x	98*	-3	13	26	-1
CCCN(CCC)C(=O)CSc1nc2c(sc(=S)n2-c2ccc(OCC)cc2)c(=O)[nH]1	-5	23	24	-3	23	-3
CNC(=O)Cn1ncc2c(C)n(Cc3ccc(C)cc3)c(C)c2c1=O	-34	-4	2	-5	24	-6
Cc1ccccc1NC(=O)c1nn(C)c2c1CS(=O)(=O)c1ccccc1-2	28	-4	-4	-9	5	1
NC1=NC(c2cn[nH]c2-c2cccc(F)c2)n2c(nc3ccccc32)N1 (stereo unspecified)	6	x	5	-80	-2	-75*
C=C(C)C(=O)NNc1ccccc1	22	31	-1	9	16	-6
Cc1ccccc1S(=O)(=O)NC1OC(=O)C(Oc2ccccc2)=C1Br (stereo unspecified)	26	95*	-1	3	18	1
CC1CCN(CCCNC(=O)c2nn(C)c3c2CS(=O)(=O)c2ccccc2-3)CC1	7	-2	4	8	x	-8
